Reference: ChEMBL document CHEMBL4425108, “A Selective and Slowly Reversible Inhibitor of l-Type Amino Acid Transporter 1 (LAT1) Potentiates Antiproliferative Drug Efficacy in Cancer Cells” (J Med Chem, 2016)
Calls of active or inactive are those of the source. The calls are words filed in the database; no cut-off is given here.

How the values were obtained:
[1] = Unbound AUC (0 to 480 mins) in mouse brain at 23 umol/kg, ip administered as bolus by LC-MS analysis; format: ADME, organism-based; conditions: in vivo
In short: (§1)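 Male mice (25 ± 5 g) dosed i.p. as a bolus at 23 µmol/kg in DMSO/hydroxypropyl-β-cyclodextrin/saline vehicle, sampled at time points 10–480 min; plasma and tissue homogenates (1:3 water) analysed by LC-MS. […] Mean ± SEM.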

[2] = Fraction unbound in mouse plasma at 23 umol/kg, ip administered as bolus by LC-MS analysis; format: ADME, organism-based
In short: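 Unbound fraction was measured by equilibrium dialysis at 100 µM in mouse plasma and in brain, liver, kidney, heart and prostate homogenates.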

[3] = AUC (0 to 480 min) in mouse heart at 23 umol/kg, ip administered as bolus by LC-MS analysis; format: ADME, organism-based; set-up: dose 23 umol/kg, time < 8 hr, route intraperitoneal; conditions: in vivo, 8 h
In short: (§2)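 Male adult mice (25 ± 5 g) given a single i.p. bolus at 23 µmol/kg. The dosing solution was 1.36 mM in 10% (v/v) DMSO, 20% (w/v) hydroxypropyl-β-cyclodextrin and 0.9% NaCl. Animals were decapitated at seven time points from 10 to 480 min. Plasma and tissues were acetonitrile-precipitated with repaglinide internal standard and analysed by LC-MS. Parameters were derived from concentration–time data, mean ± SEM (n=3).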

[4] = biological target: T1, Large neutral amino acids transporter small subunit 2 (Homo sapiens) (UniProt Q9UHI5); experiment: Competitive inhibition of [14C]-L-alanine uptake at LAT2 in human MCF7 cells at 100 uM preincubated for 10 mins followed by addition of substrate measured during 5 mins by liquid scintillation counting; format: cell-based
T1 sequence (whole entry): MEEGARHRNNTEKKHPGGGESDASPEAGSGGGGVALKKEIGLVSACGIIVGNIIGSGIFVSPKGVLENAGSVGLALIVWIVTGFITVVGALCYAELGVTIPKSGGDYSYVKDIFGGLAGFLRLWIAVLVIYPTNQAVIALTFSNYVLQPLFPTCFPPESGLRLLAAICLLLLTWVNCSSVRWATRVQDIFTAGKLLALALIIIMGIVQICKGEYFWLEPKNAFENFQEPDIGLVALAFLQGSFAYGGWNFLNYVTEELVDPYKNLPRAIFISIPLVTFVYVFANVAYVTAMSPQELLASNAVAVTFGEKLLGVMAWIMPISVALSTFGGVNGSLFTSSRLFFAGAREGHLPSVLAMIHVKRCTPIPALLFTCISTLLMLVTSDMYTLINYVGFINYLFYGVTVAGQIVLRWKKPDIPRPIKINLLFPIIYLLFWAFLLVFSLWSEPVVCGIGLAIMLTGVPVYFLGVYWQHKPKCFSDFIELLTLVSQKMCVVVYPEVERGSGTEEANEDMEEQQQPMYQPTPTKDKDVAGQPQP
In short: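 MCF-7 cells were seeded at 1 × 10^5 cells/well and used one day later. Cells were washed and pre-incubated 10 min at 37 °C in HEPES-buffered HBSS (choline chloride, pH 7.4). Uptake of 10.0 µM [14C]-L-alanine ran 5 min at 37 °C with test agent (1–1000 µM) or DMSO blank. Cells were then given three ice-cold washes, lysed in 0.1 M NaOH and counted by liquid scintillation; n=3.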

[5] = biological target: T2, Large neutral amino acids transporter small subunit 1 (Homo sapiens, UniProt Q01650); experiment: Competitive binding to LAT1 in human MCF7 cells at 100 uM after 30 mins in presence of unselective OATP substrate L-thyroxine by HPLC analysis; format: cell-based
In short: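 MCF-7 cells incubated 30 min at 37 °C in HBSS (pH 7.4) holding 100 µM test compound plus 500 µM competitor. Cells washed three times with ice-cold HBSS and lysed in 0.1 M NaOH. Cell-associated compound measured by HPLC against a lysate-spiked standard curve and normalised to protein. Mean ± SD, n=3.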

[6] = biological target: Large neutral amino acids transporter small subunit 1 (Mus musculus, UniProt Q9Z127); experiment: Drug uptake in mouse brain assessed as LAT1-mediated unidirectional transfer constant measured after perfusion; format: ADME, tissue-based; conditions: in vivo
In short: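 In situ brain perfusion in anaesthetised male mice used 100 µM compound at 37 °C, 2.5 mL/min, for 60 s, then 2 s drug-free buffer at 4 °C. Kin = Qtot/(Cpf × T); mean ± SD, n=3.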

[7] = biological target: T2, Large neutral amino acids transporter small subunit 1; experiment: Inhibition of LAT1 in human MCF7 cells assessed as potentiation of bestatin-induced antiproliferative activity by measuring reduction in cell viability at 25 uM measured after 72 hrs by resazurin dye-based fluorimetric analysis
In short: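 MCF-7 cells seeded 2 × 10^4/well on collagen-coated plates, treated one day later in growth medium with inhibitor (25 or 100 µM) plus bestatin or cisplatin (100 µM) for up to 3 days. Viability read daily by resazurin fluorescence (ex 560/em 590 nm). Viability is treated relative to untreated control. Mean ± SD, n=3.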

[8] = Cmax in mouse brain at 23 umol/kg, ip administered as bolus by LC-MS analysis; format: ADME, organism-based; set-up: dose 23 umol/kg, route intraperitoneal; conditions: in vivo; in short: as §2
[9] = Unbound AUC (0 to 480 mins) in mouse plasma at 23 umol/kg, ip administered as bolus by LC-MS analysis; format: ADME, organism-based; conditions: in vivo; in short: as §1
[10] = Terminal half life in mouse heart at 23 umol/kg, ip administered as bolus by LC-MS analysis; format: ADME, organism-based; conditions: read-out: beta t1/2; in short: as §2
[11] = biological target: T2, Large neutral amino acids transporter small subunit 1; experiment: Drug uptake in human MCF7 cells assessed as LAT1 mediated drug transport per mg of protein at 100 uM measured 30 mins after warm wash by HPLC analysis; format: ADME, cell-based; conditions: mcf7, 0.5 h
In short: (§3)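 MCF-7 monolayers were incubated with 100 µM compound in HBSS at 37 °C for 5 or 30 min. Cells got three washes with ice-cold or warm (37 °C) HBSS; in the warm 30 min arm they were washed after 5 min and again after 30 min. Lysates (0.1 M NaOH) were quantified by HPLC-UV against a spiked lysate standard curve and normalised to protein (Bio-Rad assay).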

[12] = biological target: T2, Large neutral amino acids transporter small subunit 1; experiment: Competitive inhibition of [14C]-L-leucine uptake at LAT1 in human MCF7 cells at 100 uM preincubated for 10 mins followed by addition of substrate measured during 5 mins by liquid scintillation counting; format: cell-based
In short: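 MCF-7 cells seeded 1 × 10^5/well, used one day later. Washed and pre-incubated 10 min at 37 °C in choline-chloride HBSS (Na+-free, 25 mM HEPES, pH 7.4), then 5 min at 37 °C with 0.157 µM [14C]-L-leucine plus 1-1000 µM inhibitor (DMSO blank). Ice-cold washes, NaOH lysis, scintillation counting. IC50 by nonlinear regression over 8 concentrations. Mean ± SD, n=3.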

[13] = biological target: T2, Large neutral amino acids transporter small subunit 1; experiment: Drug uptake in human MCF7 cells assessed as LAT1 mediated drug transport per mg of protein at 100 uM measured 5 mins after cold wash by HPLC analysis; format: ADME, cell-based; conditions: mcf7, 5 min; in short: as §3
[14] = Tmax in mouse prostate at 23 umol/kg, ip administered as bolus by LC-MS analysis; format: ADME, organism-based, Prostate gland
In short: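 Adult male mice (25 ± 5 g) given a single i.p. bolus of 23 µmol/kg, dosing solution 1.36 mM in 10% (v/v) DMSO, 20% (w/v) hydroxypropyl-β-cyclodextrin, 0.9% NaCl in water. Decapitation at time points 10–480 min; plasma, brain, liver, prostate, kidney, heart collected. Acetonitrile precipitation with repaglinide internal standard, LC-MS (ESI positive). tmax and t½β taken from concentration-time data; mean ± SEM, n=3.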

T2 sequence (Q01650 whole entry): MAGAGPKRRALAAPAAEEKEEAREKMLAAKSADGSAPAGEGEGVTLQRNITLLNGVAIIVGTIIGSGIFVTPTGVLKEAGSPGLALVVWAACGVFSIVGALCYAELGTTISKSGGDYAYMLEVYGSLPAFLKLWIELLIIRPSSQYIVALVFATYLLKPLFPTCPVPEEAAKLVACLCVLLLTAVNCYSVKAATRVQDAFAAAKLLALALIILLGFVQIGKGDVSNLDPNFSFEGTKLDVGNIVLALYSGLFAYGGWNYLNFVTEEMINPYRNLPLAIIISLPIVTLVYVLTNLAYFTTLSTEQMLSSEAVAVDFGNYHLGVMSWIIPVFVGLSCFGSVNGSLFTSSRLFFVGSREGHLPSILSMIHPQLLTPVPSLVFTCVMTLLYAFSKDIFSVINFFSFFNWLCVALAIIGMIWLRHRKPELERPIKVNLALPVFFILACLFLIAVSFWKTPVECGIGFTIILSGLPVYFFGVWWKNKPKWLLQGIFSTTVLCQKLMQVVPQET
Large neutral amino acids transporter small subunit 1 (Mus musculus, UniProt Q9Z127), sequence (Q9Z127 whole entry, the tested form may be a part): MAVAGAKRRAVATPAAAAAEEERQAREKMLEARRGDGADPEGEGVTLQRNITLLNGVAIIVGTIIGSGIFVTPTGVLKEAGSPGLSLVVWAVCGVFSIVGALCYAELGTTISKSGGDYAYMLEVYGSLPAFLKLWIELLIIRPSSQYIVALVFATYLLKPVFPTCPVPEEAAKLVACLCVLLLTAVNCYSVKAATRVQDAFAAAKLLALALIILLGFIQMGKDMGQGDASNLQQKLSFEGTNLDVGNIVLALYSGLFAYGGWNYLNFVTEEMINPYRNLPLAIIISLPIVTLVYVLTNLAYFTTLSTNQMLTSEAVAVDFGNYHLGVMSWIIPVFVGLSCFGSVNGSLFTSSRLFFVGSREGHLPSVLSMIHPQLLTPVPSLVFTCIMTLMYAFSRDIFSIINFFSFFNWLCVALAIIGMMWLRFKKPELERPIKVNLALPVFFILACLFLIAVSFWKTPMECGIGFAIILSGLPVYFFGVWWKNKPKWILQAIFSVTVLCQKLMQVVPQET

- fAUC [1]: 0.1 nmol/g/min
- fraction unbound [2]: 0.0098
- AUC [3]: 249 nmol/g/min
- inhibition [4]: 3.93%
- Activity [5]: Active
- Kin [6]: 8.2 ×10⁻⁵ ml/s/g
- Cmax [8]: 0.2 nmol/g
- fAUC [9]: 7.8 nmol/min/mL
- half-life [10]: 19.8 min
- Drug uptake [11]: 0.21 nmol/mg
- inhibition [12]: 77.8%
- Drug uptake [13]: 2.8 nmol/mg
- Tmax [14]: 30 min
Compound: CNC(=O)COc1ccc(-c2c(C#N)c(NC(=O)c3cccc(C[C@H](N)C(=O)O)c3)n3c(nc4ccccc43)c2C#N)cc1
- Activity [7]: 52.6%
